Consider one compound from BindingDB's records for PubMed 35349261 (Hospital Regional Universitario, 2022).

In this assay the target is T1, Glucagon-like peptide 1 receptor (Rattus norvegicus, UniProt P32301).
T1 sequence (P32301 whole entry): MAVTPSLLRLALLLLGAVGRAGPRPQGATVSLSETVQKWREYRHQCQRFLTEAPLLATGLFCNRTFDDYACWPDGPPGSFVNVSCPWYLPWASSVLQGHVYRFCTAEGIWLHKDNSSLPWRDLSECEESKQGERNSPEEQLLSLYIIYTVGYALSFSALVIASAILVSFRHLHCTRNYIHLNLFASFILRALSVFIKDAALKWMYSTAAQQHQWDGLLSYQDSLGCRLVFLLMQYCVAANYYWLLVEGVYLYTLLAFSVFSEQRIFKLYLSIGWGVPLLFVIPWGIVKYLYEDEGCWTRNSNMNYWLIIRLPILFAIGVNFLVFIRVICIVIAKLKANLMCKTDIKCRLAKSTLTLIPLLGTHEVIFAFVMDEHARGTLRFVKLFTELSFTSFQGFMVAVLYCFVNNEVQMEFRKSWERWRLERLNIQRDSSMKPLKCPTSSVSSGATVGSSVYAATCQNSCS
Briefly: Positive allosteric modulator activity at GLP-1R in rat INS1 beta-cells assessed potentiation of GLP-1(7-36)NH2 induced insulin secretion at 0.1 nM incubated for 30 mins in presence of exendin(9-39)NH2 by ELISA. Put shortly: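 Rat INS-1E cells in RPMI 1640 with 10% fetal calf serum at 37 °C, 7.5% CO2. Cells were detached, washed and plated at 100,000 cells/well, then held in glucose-free medium for 1.5 h. […] Insulin in the medium was read by ELISA; data are triplicate.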
On the technique in general: An ELISA detects its analyte on a solid surface through an enzyme-linked reagent.

As a reminder, the IC50 is the concentration that gives 50% inhibition. With `FC(F)(F)c1ccc(-c2noc(CN3CCCC(CN4CCOCC4)C3)n2)cc1` (stereo unspecified), the IC50 came to 6.3 nM.
